These results are taken from ChEMBL document CHEMBL5046273, “Development of a Novel, Small-Molecule Brain-Penetrant Histone Deacetylase Inhibitor That Enhances Spatial Memory Formation in Mice” (J Med Chem, 2022).

SMILES strings stand for the structures. Activity calls are given as the source filed them. The calls are words filed in the database; no cut-off is given here.

Data set [1] relates to DU-145. In words: Cytotoxicity against human DU-145 cells assessed as reduction in cell viability at 5 to 10 nM incubated for 48 hrs by MTT assay. The settings on record: dose 5-10 nM. Type of data set: functional, cell-based. In a few lines: (§1)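 DU145 cells in DMEM with 10% FBS were seeded at 14 000 cells/well and allowed to adhere for 24 h. Test agents were diluted from 10 mM DMSO stocks (100, 50, 25 µM; 10, 5, 1.25 nM) and applied in triplicate for 48 h at 37 °C, 5% CO2, with DMSO as vehicle. Read-out was 250 µg/mL MTT for 4 h, DMSO solubilization, and A570 with 690 nm reference. Values normalized to DMSO.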

The next data set deals with Histone deacetylase 1 (Homo sapiens, UniProt Q13547). The data set is described as follows: Inhibition of HDAC1 in human DU-145 cells assessed as increase in histone H3 acetylation after 24 hrs by immunofluorescence microscopy. Type of data set: cell-based.
Sequence of Histone deacetylase 1 (Q13547 whole entry): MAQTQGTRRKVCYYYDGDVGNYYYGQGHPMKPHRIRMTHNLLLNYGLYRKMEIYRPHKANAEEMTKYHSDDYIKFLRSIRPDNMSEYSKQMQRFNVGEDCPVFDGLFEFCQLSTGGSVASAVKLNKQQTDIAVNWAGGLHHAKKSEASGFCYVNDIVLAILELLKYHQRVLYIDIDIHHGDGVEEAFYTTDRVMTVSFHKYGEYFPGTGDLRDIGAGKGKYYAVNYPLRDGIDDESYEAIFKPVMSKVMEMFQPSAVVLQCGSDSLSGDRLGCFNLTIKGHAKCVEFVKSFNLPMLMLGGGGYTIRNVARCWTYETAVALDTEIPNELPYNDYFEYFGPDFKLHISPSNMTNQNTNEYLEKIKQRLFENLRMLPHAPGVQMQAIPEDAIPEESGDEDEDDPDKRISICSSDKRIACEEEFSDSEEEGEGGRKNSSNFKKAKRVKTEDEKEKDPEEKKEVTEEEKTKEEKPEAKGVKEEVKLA
Data set [2] can be described thus: Toxicity in ip dosed BALB/c mouse assessed as maximum tolerated dose measured after 2 weeks. Type of data set: organism-based. The settings on record: BALB/c, in vivo. In a few lines: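 Healthy BALB/c mice, compound in 20% DMSO/saline, single i.p. dose. One mouse each at 200, 100 and 50 mg/kg, then 25, 12.5 and 6.25 mg/kg if needed, repeated until a tolerated dose was found. Last test repeated once. Mice weighed daily for 8 days; euthanized at >20% weight loss or overt toxicity. Morbidity/mortality followed over 2 weeks; triplicate experiments.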

For data set [3], the target named is Histone deacetylase (Homo sapiens) (UniProt Q13547+O15379+Q9UBN7+Q92769+Q9UQL6+Q8WUI4+Q9BY41+Q96DB2+P56524+Q9UKV0+Q969S8). Particulars: DU-145, dose 10.0 nM, time 24.0 hrs.
Data set [4] has as its target T1, Histone deacetylase 2 (Homo sapiens, UniProt Q92769). The data set is described as follows: Inhibition of recombinant human full-length HDAC2 incubated for 10 mins by Glo-luminescence assay. In a few lines: (§2)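 Compounds were serially diluted and incubated with enzyme for 10 min. HDAC-Glo I/II substrate/developer was then added, and luminescence read after 40 min at 23 °C. IC50 from four-parameter fits from two independent titrations, mean ± SD.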

The target in data set [5] is T1, Histone deacetylase 2. The data set is described as follows: Inhibition of recombinant human full-length HDAC2 preincubated for 20 mins with DTT followed by enzyme addition and measured after 10 mins by Glo-luminescence assay. In a few lines: as §2
Data set [6] deals with DU-145. The data set is described as follows: Cytotoxicity against human DU-145 cells assessed as reduction in cell viability at 0.00125 to 100 uM incubated for 48 hrs by MTT assay. Type of data set: functional, cell-based. The settings on record: dose 0.00125-100 µM. In a few lines:
as §1

T1 sequence (Q92769 whole entry): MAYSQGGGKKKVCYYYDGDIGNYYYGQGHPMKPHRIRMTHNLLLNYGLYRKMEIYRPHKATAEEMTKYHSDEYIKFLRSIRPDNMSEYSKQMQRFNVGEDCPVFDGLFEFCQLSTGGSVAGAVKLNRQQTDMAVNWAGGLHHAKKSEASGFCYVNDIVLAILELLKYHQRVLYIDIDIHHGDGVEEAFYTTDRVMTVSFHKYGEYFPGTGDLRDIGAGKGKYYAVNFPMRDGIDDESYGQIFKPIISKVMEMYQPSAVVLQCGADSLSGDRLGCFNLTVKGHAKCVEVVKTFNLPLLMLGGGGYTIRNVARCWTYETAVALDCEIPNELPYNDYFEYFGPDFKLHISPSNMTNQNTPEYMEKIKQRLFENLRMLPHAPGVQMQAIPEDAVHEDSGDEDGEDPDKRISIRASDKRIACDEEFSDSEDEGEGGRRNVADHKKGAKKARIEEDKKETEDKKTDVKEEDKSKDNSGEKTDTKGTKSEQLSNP

Turning to `C/C=C1\NC(=O)[C@H]2CSSCC/C=C/[C@H](CC(=O)N[C@H](C(C)C)C(=O)N2)OC(=O)[C@H](C(C)C)NC1=O` [ROMIDEPSIN], in the data set with DU-145 [1], the result was Active. In addition, the 50% inhibitory concentration (IC50) on Histone deacetylase 1 amounted to 0.0014 µM. In addition, the MTD at 336 h in data set [2] is above 200 mg/kg. Further, the inhibition result in data set [3] was “Active”.

In the case of `CCCC[C@@H](NC(=O)CC(O)/C=C/CCSSCC/C=C/C(O)CC(=O)N[C@H](CCCC)C(=O)O)C(=O)O` (stereo partly specified), the IC50 came out at 140 µM on Histone deacetylase 2 [4] and 11 µM at Histone deacetylase 2 [5].

On to `CCCC[C@@H](NC(=O)CC(O)/C=C/CCSSCC/C=C/C(O)CC(=O)N[C@H](CCCC)C(=O)OC)C(=O)OC` (stereo partly specified), for which the values for the IC50 at Histone deacetylase 2 [4] and at Histone deacetylase 2 [5] were 280 µM and 17 µM, respectively.

In the case of `O=C(CC(O)/C=C/CCSSCC/C=C/C(O)CC(=O)Nc1ccccc1)Nc1ccccc1` (stereo unspecified), the half-inhibitory concentration (IC50) at Histone deacetylase 2 [4] was found to be 105 µM; at Histone deacetylase 2 [5] it was 25 µM. The result in the data set with DU-145 [6] was inactive.

Take `O=C(O)CC(O)/C=C/CCSSCC/C=C/C(O)CC(=O)O` (stereo unspecified): the IC50 came to 140 µM on Histone deacetylase 2 [4] and 28 µM at Histone deacetylase 2 [5].

`CC(C)(C)NC(=O)CC(O)/C=C/CCSSCC/C=C/C(O)CC(=O)NC(C)(C)C` (stereo unspecified): the 50% inhibitory concentration (IC50) at Histone deacetylase 2 [4] is above 100 µM; at Histone deacetylase 2 [5], 18 µM. The result with DU-145 [6] was inactive.
